Experimental data taken from ChEMBL document CHEMBL1152220, “Discovery of a highly orally bioavailable c-5-[6-(4-Methanesulfonyloxyphenyl)hexyl]-2-methyl-1,3-dioxane-r-2-carboxylic acid as a potent hypoglycemic and hypolipidemic agent” (Bioorg Med Chem Lett, 2008).
Activity calls are given as the source filed them. The calls are words filed in the database; no cut-off is given here.

Key:
Mus musculus [1] = assay: Reduction of triglyceride level in Swiss albino mouse serum at 10 mg/kg/day, po for 6 days relative to control; format: functional; design: scale not given: the % may be the effect or the level left
Procedure, shortened: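 Male Swiss albino mice aged 6–8 weeks were dosed orally at 10 mg/kg/day for 6 days. Serum triglyceride is reported as % change relative to vehicle controls, as the mean of n = 6.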

[2] = target: T1, Peroxisome proliferator-activated receptor alpha (Homo sapiens, UniProt Q07869); assay: Agonist activity at human PPARalpha ligand binding domain expressed in human HepG2 cells co-transfected with PPRE3-TK-luc assessed as induction of beta-galactosidase activity by transactivation assay; format: cell-based
T1 sequence (Q07869 whole entry): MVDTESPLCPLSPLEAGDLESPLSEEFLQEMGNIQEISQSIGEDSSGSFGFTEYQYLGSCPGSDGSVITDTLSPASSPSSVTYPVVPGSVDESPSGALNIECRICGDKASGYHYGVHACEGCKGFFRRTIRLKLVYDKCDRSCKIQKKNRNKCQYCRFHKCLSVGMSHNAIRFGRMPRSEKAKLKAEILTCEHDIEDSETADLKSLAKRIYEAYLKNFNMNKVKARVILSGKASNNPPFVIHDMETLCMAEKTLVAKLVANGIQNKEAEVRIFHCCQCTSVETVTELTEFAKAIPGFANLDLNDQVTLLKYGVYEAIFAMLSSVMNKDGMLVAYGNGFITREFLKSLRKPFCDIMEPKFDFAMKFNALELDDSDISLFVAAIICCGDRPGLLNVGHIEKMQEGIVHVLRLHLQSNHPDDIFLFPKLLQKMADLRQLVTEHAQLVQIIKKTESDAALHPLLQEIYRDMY
Procedure, shortened: (§1)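 HepG2 cells were transfected with a pSG5 vector carrying hPPARα or hPPARγ cDNA and cotransfected with PPRE3-TK-luc. Firefly luciferase was measured with a commercial assay, and β-galactosidase was read on an ELISA reader. Activity is expressed as fold induction.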

[3] = target: T2, Peroxisome proliferator-activated receptor gamma (Homo sapiens) (UniProt P37231); assay: (§2) Agonist activity at human PPARgamma ligand binding domain expressed in human HepG2 cells co-transfected with PPRE3-TK-luc assessed as induction of beta-galactosidase activity by transactivation assay; format: cell-based
T2 sequence (whole entry): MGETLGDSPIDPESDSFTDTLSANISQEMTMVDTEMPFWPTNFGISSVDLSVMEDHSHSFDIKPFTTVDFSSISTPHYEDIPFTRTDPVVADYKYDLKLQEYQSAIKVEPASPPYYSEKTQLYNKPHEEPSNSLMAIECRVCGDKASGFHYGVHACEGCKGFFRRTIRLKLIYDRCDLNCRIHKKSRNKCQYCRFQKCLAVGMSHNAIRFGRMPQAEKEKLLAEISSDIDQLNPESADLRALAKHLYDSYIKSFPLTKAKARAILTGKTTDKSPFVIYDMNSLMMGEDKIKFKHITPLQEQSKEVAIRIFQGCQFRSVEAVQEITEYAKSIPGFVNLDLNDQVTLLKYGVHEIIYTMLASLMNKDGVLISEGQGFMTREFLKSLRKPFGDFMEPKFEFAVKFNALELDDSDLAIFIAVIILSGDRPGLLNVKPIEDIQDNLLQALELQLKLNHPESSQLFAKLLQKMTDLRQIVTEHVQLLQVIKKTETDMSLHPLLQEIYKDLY
Procedure, shortened: as §1, with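 “induction. Single-point testing was at 10 µM for hPPARα and 0.2 µM for hPPARγ, with EC50 given elsewhere.” for “induction.”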

[4] = target: T3, Peroxisome proliferator-activated receptor gamma (Homo sapiens, UniProt P37231); assay: as §2; format: cell-based
T3 sequence (P37231 whole entry): T2 sequence (whole entry)
Procedure, shortened: as §1, with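 “induction. Single-point testing was at 10 µM for hPPARα and 0.2 µM for hPPARγ, with EC50 given elsewhere.” for “induction.”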

Mus musculus [5] = assay: Hypolipidemic activity in db/db mouse assessed as reduction of triglyceride level at 3 mg/kg/day for 6 days relative to control; format: functional; design: scale not given: the % may be the effect or the level left
Procedure, shortened: (§3)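 Male db/db mice aged 6–8 weeks were dosed daily for 6 days. Plasma glucose and triglycerides were measured, and results are reported as % change relative to vehicle-treated controls.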

Mus musculus [6] = assay: Hypoglycemic activity in db/db mouse assessed as reduction of plasma glucose level at 3 mg/kg/day for 6 days relative to control; format: functional; design: scale not given: the % may be the effect or the level left; procedure, shortened: as §3
[7] = Tmax in Wistar rat at 30 mg/kg, po; format: ADME, organism-based; design: dose 30 mg/kg, route oral; conditions: in vivo
Rattus norvegicus [8] = assay: (§4) Cmax in Wistar rat at 30 mg/kg, po; format: ADME, organism-based; design: dose 30 mg/kg, route oral; conditions: in vivo
[9] = Half life in Wistar rat at 30 mg/kg, po; format: ADME, organism-based; design: dose 30 mg/kg, route oral; conditions: in vivo
Rattus norvegicus [10] = assay: (§5) AUC (0 to infinity) in Wistar rat at 30 mg/kg, po; format: ADME, organism-based, Plasma; design: time infinity, dose 30 mg/kg, route oral; conditions: in vivo
Rattus norvegicus [11] = assay: Hypolipidemic activity in high cholesterol fed Sprague-Dawley rat assessed as effect on HDL-C level at 3 mg/kg/day for 4 days relative to control
Rattus norvegicus [12] = assay: Hypolipidemic activity in high cholesterol fed Sprague-Dawley rat assessed as reduction of LDL-C level at 3 mg/kg/day for 4 days relative to control; design: scale not given: the % may be the effect or the level left
Rattus norvegicus [13] = assay: Hypolipidemic activity in high cholesterol fed Sprague-Dawley rat assessed as reduction of triglyceride level at 3 mg/kg/day for 4 days relative to control; design: scale not given: the % may be the effect or the level left
Rattus norvegicus [14] = assay: Hypolipidemic activity in high cholesterol fed Sprague-Dawley rat assessed as reduction of total cholesterol level at 3 mg/kg/day for 4 days relative to control; design: scale not given: the % may be the effect or the level left
[15] = target: T4, Peroxisome proliferator-activated receptor alpha (Homo sapiens) (UniProt Q07869); assay: Agonist activity at human PPARalpha ligand binding domain expressed in human HepG2 cells co-transfected with PPRE3-TK-luc assessed as induction of beta-galactosidase activity at 10 uM by transactivation assay; format: cell-based
T4 sequence (whole entry): T1 sequence (Q07869 whole entry)
Procedure, shortened: as §1, with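 “induction. Single-point testing was at 10 µM for hPPARα and 0.2 µM for hPPARγ, with EC50 given elsewhere.” for “induction.”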

[16] = as §4; format: ADME, organism-based; design: dose 30 mg/kg, route oral; conditions: Wistar, in vivo
[17] = as §5; format: ADME, organism-based, Plasma; design: time infinity, dose 30 mg/kg, route oral; conditions: Wistar, plasma

With CS(=O)(=O)Oc1ccc(CCCCC[C@H]2CO[C@@](C)(C(=O)O)OC2)cc1 the Activity (Mus musculus [1]) was -28%, the EC50 [2] was 2.5 µM and the Activity [3] was “inactive”.
Cc1ccc(-c2nc(CCCC[C@H]3CO[C@@](C)(C(=O)O)OC3)c(C)o2)cc1 gave an Activity (Mus musculus [1]) of -67%, an EC50 [4] of 7 µM and an Activity (Mus musculus [5]) of -54%. The Activity (Mus musculus [6]) was -44%, the Tmax [7] was 0.67 h and the Cmax (Rattus norvegicus [8]) was 41 µg/mL. It also gave a half-life [9] of 1.5 h, an AUC (Rattus norvegicus [10]) of 99 µg·h/mL and an Activity (Rattus norvegicus [11]) of 88%. For the same molecule, the Activity (Rattus norvegicus [12]) was -68%, the Activity (Rattus norvegicus [13]) was -54% and the Activity (Rattus norvegicus [14]) was -49%.
Molecule COc1ccc(CCCC[C@H]2CO[C@@](C)(C(=O)O)OC2)cc1 has a fold change (FC) [15] of 2.5 and an Activity (Mus musculus [1]) of -11%.
Work on Cc1cccc(Nc2cc(Cl)nc(SCC(=O)O)n2)c1C yielded a fold change (FC) [15] of 3.3.
Work on C[C@]1(C(=O)O)OC[C@@H](CCCCc2ccc(O)cc2)CO1 yielded a fold change (FC) [15] of 1.2 and an Activity (Mus musculus [1]) of -15%.
In the case of C[C@]1(C(=O)O)OC[C@@H](CCCCc2ccc(OCc3ccccc3)cc2)CO1, the fold change (FC) [15] is reported as 2.3 and the Activity (Mus musculus [1]) is reported as -25%.
In the case of C[C@]1(C(=O)O)OC[C@@H](CCCCc2ccc(Cl)cc2)CO1, the fold change (FC) [15] is reported as 2.6 and the Activity (Mus musculus [1]) is reported as -10%.
In the case of CS(=O)(=O)Oc1ccc(CCCC[C@H]2CO[C@@](C)(C(=O)O)OC2)cc1, the fold change (FC) [15] is reported as 3, the Activity (Mus musculus [1]) is reported as -32% and the EC50 [2] is reported as 20 µM. For the same molecule, the Activity [3] was “inactive”.
With C[C@]1(C(=O)O)OC[C@@H](CCCCc2ccc(F)cc2)CO1 the fold change (FC) [15] was 2.3 and the Activity (Mus musculus [1]) was -9%.
In the case of CCO[C@@H](Cc1ccc(OCCc2ccc(OS(C)(=O)=O)cc2)cc1)C(=O)O [TESAGLITAZAR], the Activity (Mus musculus [1]) is reported as -79%, the EC50 [2] is reported as 0.82 µM and the EC50 [4] is reported as 0.013 µM. The Activity (Mus musculus [5]) was -60%, the Activity (Mus musculus [6]) was -54% and the Activity (Rattus norvegicus [11]) was 18%. It also gave an Activity (Rattus norvegicus [12]) of -31%, an Activity (Rattus norvegicus [13]) of -51% and an Activity (Rattus norvegicus [14]) of -59%.
CS(=O)(=O)Oc1ccc(CCCCCC[C@H]2CO[C@@](C)(C(=O)O)OC2)cc1 gave an Activity (Mus musculus [1]) of -71%, an EC50 [2] of 15 µM and an EC50 [4] of 15 µM. The Activity (Mus musculus [5]) was -50%, the Activity (Mus musculus [6]) was -53% and the Tmax [7] was 4 h. For the same molecule, the Cmax [16] was 127 µg/mL, the half-life [9] was 12 h and the AUC(0-inf) [17] was 1490 µg·h/mL. For the same molecule, the Activity (Rattus norvegicus [11]) was 51%, the Activity (Rattus norvegicus [12]) was -46% and the Activity (Rattus norvegicus [13]) was -63%. It also gave an Activity (Rattus norvegicus [14]) of -56%.
With Cc1ccc(CCCC[C@H]2CO[C@@](C)(C(=O)O)OC2)cc1 the fold change (FC) [15] was 3.2 and the Activity (Mus musculus [1]) was -22%.
For CS(=O)(=O)c1ccc(CCCC[C@H]2CO[C@@](C)(C(=O)O)OC2)cc1, the fold change (FC) [15] was 1 and the Activity (Mus musculus [1]) was -7%.
Work on CSc1ccc(CCCC[C@H]2CO[C@@](C)(C(=O)O)OC2)cc1 yielded a fold change (FC) [15] of 4 and an Activity (Mus musculus [1]) of -14%.
C[S+]([O-])c1ccc(CCCC[C@H]2CO[C@@](C)(C(=O)O)OC2)cc1 (stereo not given in full) showed a fold change (FC) [15] of 2 and an Activity (Mus musculus [1]) of -12%.
